The values below come from ChEMBL document CHEMBL1124709, “Synthesis and antiviral activity of 3'-heterocyclic substituted 3'-deoxythymidines” (1990).

Common to all, as to type: functional
Assay [1] concerns MT4. Kind of assay: Cytotoxic dose required to reduce the viability of normal uninfected MT-4 cells by 50%. Particulars: Homo sapiens, read-out: CD50 (the source's name).
Assay [2] relates to C3H/3T3. Nature of the assay: Inhibitory effect on MSV-induced transformation of C3H/3T3 cells. Particulars: Mus musculus, read-out: ED50 (the source's name). In short, it runs like this:
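Murine embryo fibroblast C3H/3T3 cells infected with Moloney murine sarcoma virus; the read-out is inhibition of virus-induced cell transformation.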

Assay [3] has as its system MT4. Kind of assay: Effective dose of compound required to achieve 50% protection of MT-4 cells against the cytopathic effect of HIV. Particulars: Homo sapiens, read-out: ED50 (the source's name). The method, boiled down: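 HIV-1 strain HTLV-III_B in human MT-4 cells; the read-out is inhibition of virus-induced cytopathic effect. ED50 is the dose giving 50% protection of the cells.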
A general note: Protection from cytopathic effect is a common read-out in antiviral testing.

The subject of assay [4] is C3H/3T3. Kind of assay: Minimum cytotoxic concentration required to inhibit MSV-induced transformation of C3H/3T3 cells. Particulars: Mus musculus. In short, it runs like this: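 Murine embryo fibroblast C3H/3T3 cells examined under the microscope. The value is the minimum concentration at which an alteration of normal cell morphology was seen.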

Some results are limits rather than exact numbers.

As to `Cc1cn([C@@H]2O[C@H](CO)[C@H](n3cncn3)C2O)c(=O)[nH]c1=O` (stereo partly drawn), the CC50 in the assay on MT4 [1] was over 500 µM. Further, the EC50 in the assay on C3H/3T3 [2] is over 100 µM; with MT4 [3] it was over 500 µM. Further, the MCC in the assay with C3H/3T3 [4] was over 100 µM.

In the case of `Cc1cn([C@@H]2O[C@H](CO)[C@H](n3cccn3)C2O)c(=O)[nH]c1=O` (stereo partly drawn), the CC50 in the assay on MT4 [1] is over 100 µM. Also, the EC50 in the assay on C3H/3T3 [2] and with MT4 [3] was over 100 µM in each case. In addition, the MCC with C3H/3T3 [4] was over 100 µM.

Take `Cc1cn([C@H]2C[C@@H](NC=O)[C@@H](CO)O2)c(=O)[nH]c1=O`: in the assay with MT4 [1], the CC50 was 66 µM. For the same molecule, the EC50 with C3H/3T3 [2] and in the assay on MT4 [3] was over 100 µM in each case. This molecule had an MCC in the assay with C3H/3T3 [4] of over 100 µM.

Turning to `Cc1cn([C@@H]2O[C@H](CO)[C@H](n3ccnc3)C2O)c(=O)[nH]c1=O` (stereo partly drawn), the CC50 in the assay on MT4 [1] is over 500 µM. The EC50 with C3H/3T3 [2] was over 100 µM; with MT4 [3] it was over 500 µM. The MCC in the assay on C3H/3T3 [4] was over 100 µM.

Take `Cc1cn([C@H]2C[C@@H](n3cncn3)[C@@H](CO)O2)c(=O)[nH]c1=O`: in the assay with MT4 [1], the CC50 was over 500 µM. Moreover, the EC50 was over 100 µM with C3H/3T3 [2] and over 500 µM with MT4 [3]. This molecule also returned an MCC in the assay with C3H/3T3 [4] of over 100 µM.

Consider `Cc1cn([C@H]2C[C@@H](n3cccc3)[C@@H](CO)O2)c(=O)[nH]c1=O`, for which, in the assay on MT4 [1], the CC50 was over 500 µM. Also, the EC50 came out at 91 µM with C3H/3T3 [2] and 201 µM in the assay with MT4 [3]. In the assay on C3H/3T3 [4], this molecule showed an MCC of over 100 µM.

As for `Cc1cn([C@H]2C[C@@H](n3ccnn3)[C@@H](CO)O2)c(=O)[nH]c1=O`, in the assay on MT4 [1], the CC50 was over 500 µM. Further, the values for the EC50 in the assay with C3H/3T3 [2] and with MT4 [3] were over 100 µM and over 500 µM, respectively. For the same molecule, the MCC in the assay on C3H/3T3 [4] is over 100 µM.

As for `Cc1cn([C@@H]2O[C@H](CO)C[C@H]2n2cncn2)c(=O)[nH]c1=O`, the CC50 in the assay with MT4 [1] is over 500 µM. Besides, the EC50 in the assay with C3H/3T3 [2] was over 100 µM; in the assay on MT4 [3] it was over 500 µM. Also, the MCC in the assay with C3H/3T3 [4] was over 100 µM.

Turning to `Cc1cn([C@H]2C[C@@H](n3cnnc3)[C@@H](CO)O2)c(=O)[nH]c1=O`, the CC50 in the assay on MT4 [1] amounted to 4.8 µM. Moreover, the EC50 is over 100 µM in the assay with C3H/3T3 [2] and over 5 µM with MT4 [3]. In the assay on C3H/3T3 [4], the MCC is over 100 µM.

For the molecule `Cc1cn([C@H]2C[C@@H](n3ccnc3)[C@@H](CO)O2)c(=O)[nH]c1=O`, in the assay with MT4 [1], the CC50 is over 500 µM. The EC50 is over 100 µM in the assay on C3H/3T3 [2] and over 500 µM in the assay on MT4 [3]. For the same molecule, the MCC with C3H/3T3 [4] was over 100 µM.

Regarding `Cc1cn([C@H]2C[C@@H](n3cccn3)[C@@H](CO)O2)c(=O)[nH]c1=O`, the CC50 in the assay with MT4 [1] is over 500 µM. The values for the EC50 in the assay with C3H/3T3 [2] and with MT4 [3] were over 100 µM and over 500 µM, respectively. Further, the MCC in the assay on C3H/3T3 [4] was over 100 µM.

With `Cc1cn([C@@H]2O[C@H](CO)[C@@H](O)C2n2cncn2)c(=O)[nH]c1=O` (stereo partly drawn), the CC50 in the assay on MT4 [1] was over 500 µM. The EC50 is over 100 µM in the assay with C3H/3T3 [2] and over 500 µM in the assay with MT4 [3]. The molecule further showed an MCC in the assay with C3H/3T3 [4] of over 100 µM.
